According to the EternaBench riboswitch data:

Tests used:
MS2 coat protein [1] = experiment: apparent Kd, MS2 coat protein; higher = weaker binding; RNA-MaP array; tryptophan 2.4 mM where present
Procedure, shortened: (§1)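 The titrant was SNAP-549-labelled MS2 coat protein, run from 0.7 or 1.5 nM in doubling steps to 3 µM. It was applied to designs transcribed by stalled E. coli RNA polymerase on Illumina sequencing-chip clusters, without ligand first and then with constant ligand, in 100 mM Tris-HCl pH 7.5, 80 mM KCl, 4 mM MgCl2, BSA, DTT, yeast tRNA and Tween-20. The apparent Kd is the median of filtered per-cluster binding-curve fits, with green signal normalised to red-channel RNA signal and control-cluster median Fmax.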

MS2 coat protein [2] = experiment: apparent Kd, MS2 coat protein; higher = weaker binding; RNA-MaP array; theophylline 2 mM where present
Procedure, shortened: as §1

[3] = designed as: OFF switch for tryptophan, no ligand
[4] = ligand present: tryptophan, designed as: OFF switch for tryptophan
[5] = designed as: ON switch for tryptophan, no ligand
[6] = ligand present: tryptophan, designed as: ON switch for tryptophan
[7] = designed as: ON switch for theophylline, no ligand
[8] = ligand present: theophylline, designed as: ON switch for theophylline
[9] = designed as: OFF switch for theophylline, no ligand
[10] = ligand present: theophylline, designed as: OFF switch for theophylline

| Sequence | apparent Kd (MS2 coat protein [2]; [7]) [nM] | apparent Kd (MS2 coat protein [2]; [8]) [nM] | apparent Kd (MS2 coat protein [2]; [9]) [nM] | apparent Kd (MS2 coat protein [2]; [10]) [nM] | further results |
| --- | --- | --- | --- | --- | --- |
| GGGCGCGUGGACCGGCGUGCUCCGCUCCGUCGAGGACCGGUACGGCCGCCACUCGACAUGAGGAUCACCCAUGUGUGAGCUCGCG | – | – | – | – | apparent Kd (MS2 coat protein [1]; [3]): 55.2 nM; apparent Kd (MS2 coat protein [1]; [4]): 281 nM |
| AGCUACUCGUUCCUCAUGUACGAGUGGCAACGAGGACCGGUACGGCCGCCACUCGAAUAAACAUGAGGAUCACCCAUGUACAAAU | – | – | – | – | apparent Kd (MS2 coat protein [1]; [5]): 54.6 nM; apparent Kd (MS2 coat protein [1]; [6]): 120 nM |
| AGAGCAUUGACGGCCGCCACUCAUGUCACAUGAGGAUCACCCAUGUGAUGGGUGAUCGCCCGGUUGAGGACCGGGUCAAUGCUCA | – | – | – | – | apparent Kd (MS2 coat protein [1]; [5]): 43 nM; apparent Kd (MS2 coat protein [1]; [6]): 28.5 nM |
| ACAUGAGGAUCACCCAUGUGCAUCACCCGACGAGGACCGGUACGGCCGCCACUCGGGUAUAUAUUUACAUCGGGUGAUUUUACGU | – | – | – | – | apparent Kd (MS2 coat protein [1]; [5]): 22.8 nM; apparent Kd (MS2 coat protein [1]; [6]): 21 nM |
| GCGUUCUCUGCGGCCGCCACUCAAGGAGCUACAUAGCUCCUAGACAUGAGGAUCACCCAUGUGGCGAGGACCGGGUAGAUCCUUA | – | – | – | – | apparent Kd (MS2 coat protein [1]; [5]): 202 nM; apparent Kd (MS2 coat protein [1]; [6]): 168 nM |
| AGGUGCUGAUCGGCCGCCACUGAGAGGACGUGAACUUUAGCUGGUUACAUGAGGAUCACCCAUGUCAGGACCGGGAUUAGUUUGC | – | – | – | – | apparent Kd (MS2 coat protein [1]; [3]): 9.26 nM; apparent Kd (MS2 coat protein [1]; [4]): 17.4 nM |
| UGGAGUAGGACGGCCGCCACUAUACAAUGUGUAUACAUGAGGAUCACCCAUGUAAUCCUCGGAGAUAGGACCGGGUCAAGUUGUG | – | – | – | – | apparent Kd (MS2 coat protein [1]; [3]): 53.6 nM; apparent Kd (MS2 coat protein [1]; [4]): 50.5 nM |
| UGUCAGCGAAAGUUGACAUGCAGUGCCGGUCGAGGACCGGUACGGCCGCCACUCGAUCUCUCGUACAUGAGGAUCACCCAUGUCG | – | – | – | – | apparent Kd (MS2 coat protein [1]; [5]): 13.4 nM; apparent Kd (MS2 coat protein [1]; [6]): 13.8 nM |
| UUAUAAGUACCGGUCCUCAGAUCCUCAUGACGAGGACCGGUACGGCCGCCACUCGAAACAUGAGGAUCACCCAUGUAAUAAUAAU | – | – | – | – | apparent Kd (MS2 coat protein [1]; [3]): 24.2 nM; apparent Kd (MS2 coat protein [1]; [4]): 21.5 nM |
| UGUAACAUGAGGAUCACCCAUGUAAGUGAUACCAGAUAAGUAGUAGUCCCUUGGCAGCAUAUUGGGCGAGUGUAUAGUCUAUACG | 50.4 | 61.1 | – | – | – |
| AGCUCAUAGAGUGAUACCAGACUACAUGAGGAUCACCCAUGUUUCUUUUGGUUAUCAUGUGUCCCUUGGCAGCACAAGAAGAGCA | – | – | 13.4 | 114 | – |
| AGAGGUGCAACAGAUACCAGUCUACCGUACCUCAGAGAACAUGAGGAUCACCCAUGUAUAGACCCUUGGCAGCUGAUGUUAUUCA | – | – | 22.3 | 79 | – |
| UCGUGUGUUUCGGAUACCAGUGAAAUCGAUACAUGAGGAUCACCCAUGUGAGAGGAUGUACACCCUUGGCAGCUGGCUGUAGCGG | 47.9 | 39.7 | – | – | – |
| UUCAAAGGGAACGGUGCUGGUGACAGAGAUACCAGCGCGGUAACGCGCCCUUGGCAGCUCAGAACAUGAGGAUCACCCAUGUAAU | – | – | 13.6 | 50.2 | – |
| AACUGGGUUCGUGAUACCAGCUCACACAUGAGGAUCACCCAUGUAGUGGGUAAAAUGUGGAGCCCUUGGCAGCACUGUGACCACG | – | – | 13.2 | 60.7 | – |
| AGAUGACACAGUGGAUAGCAAGAUGCCGAUACCAGCUAGGAAACUAGCCCUUGGCAGCGGUACAUGAGGAUCACCCAUGUAUCCU | – | – | 12.2 | 58.7 | – |
| UGUUUGGUGCGCGAGUGUUGGAUAAUUGAUACCAGUGUAGAAGAGCGCCCUUGGCAGCGAAUCCUAACAUGAGGAUCACCCAUGU | 40 | 57.3 | – | – | – |
| CAAAACCUUACAGAUACCAGCACAUGAGGAUCACCCAUGUAUUGGACACUUCGCUCAUCGUGCCCUUGGCAGCUGUGGGACGAGG | – | – | 78.7 | 175 | – |
| UGACAUUGCUCAGAUACCAGACAUGAGGAUCACCCAUGUACCAAGGUACGAAAAUAACAUGUCCCUUGGCAGCUGAGCAAUGUCU | – | – | 13.6 | 251 | – |
| GAUGAACUAUAUGAUACCAGACAACAUGAGGAUCACCCAUGUGAAAGUCGUCCUCUGCCUGUCCCUUGGCAGCGUAUAGUUUAUC | – | – | 50.4 | 168 | – |
| UAUUUGGUGCGCGAGCGCUGGAUAAUUGAUACCAGUGAAGAAGAGCGCCCUUGGCAGCGAAUCCUAACAUGAGGAUCACCCAUGU | 37 | 42.1 | – | – | – |
| GGGAAUGAACGUGAUACCAGAGAUCCGGUCUCCGUCACUCUACAUGAGGAUCACCCAUGUCUCCCUUGGCAGCACCGUCAUCGGG | – | – | 34.4 | 61 | – |
| ACAUGAGGAUCACCCAUGUUCCUCGCCGAUACCAGUGAAGAAUUACGCCCUUGGCAGCGGAAAGAGUGUUUUGGAGAUGAGGUAC | – | – | 72.6 | 108 | – |

| Sequence | apparent Kd (MS2 coat protein [2]; [7]) [nM] | apparent Kd (MS2 coat protein [2]; [8]) [nM] | apparent Kd (MS2 coat protein [2]; [9]) [nM] | apparent Kd (MS2 coat protein [2]; [10]) [nM] | further results |
| --- | --- | --- | --- | --- | --- |
| AUAAGUAAUGUUACGUGUUUAAUUGCAGAUACCAGACUAUACGUUGUCCCUUGGCAGCUGAAUUACAUGAGGAUCACCCAUGUUG | – | – | 25.9 | 25 | – |
| AGCCCUGUACUAGAUACCAGCUACAUGAGGAUCACCCAUGUACGAUAAGACUGUCCAUGUAGCCCUUGGCAGCUGCUCGCAUGUA | – | – | 30.6 | 68.8 | – |
| AGCCCUGUGCUAGAUACCAGCUACAUGAGGAUCACCCAUGUGCGUCAGAAAUGACUGUGUAGCCCUUGGCAGCUACUCGCAUGUA | – | – | 14.5 | 26 | – |
| UAUAUUGUGAUGGAUACCAGCAGAGAAAACGUUUAUCCUAACAUGAGGAUCACCCAUGUAUGCCCUUGGCAGCUGUUGUGGUAUA | – | – | – | 44.4 | – |
| AAACGUUGCUCAGAUACCAGACAUGAGGAUCACCCAUGUACCAAGGUAACCGAAAGGCAUGUCCCUUGGCAGCUGAGCAACGAAA | – | – | 12.8 | 262 | – |
| AUAUUACAUGUUAUUAUACGGUAUACUGAUACCAGUGUUUCUAUUCACCCUUGGCAGCAGCAACAUGAGGAUCACCCAUGUAUUA | 16.7 | 16.9 | – | – | – |
| AUGUCGUUGAAUACAGCGGCAUGGUGUGAUACCAGAAUGAUCAAAUUCCCUUGGCAGCAUCACAUGAGGAUCACCCAUGUUAAGG | 38.3 | 52 | – | – | – |
| UAACAUGAGGAUCACCCAUGUAUAGUCGAUACCAGCUCUGUCUAGAGCCCUUGGCAGCGACACUGGUAUCCAUGGGUGUGGAUAC | 108 | 56.1 | – | – | – |
| ACGAACUGUAGUGAUACCAGACGUACAUGAGGAUCACCCAUGUUGUAAACAUGGUUAAUAGUCCCUUGGCAGCACAGUUAGUUCG | – | – | 347 | 531 | – |
| GCACGACAUGAGGAUCACCCAUGUGCAGAUACCAGUAGGAUAUCCUACCCUUGGCAGCUGAGUGGAUCCGGAGGACCAUGGGUAA | 38 | 82.6 | – | – | – |
| GGUGGGACUUGUGAUACCAGCCUAAUUCGAAUCGAAUUGCACAUGAGGAUCACCCAUGUCGGCCCUUGGCAGCAUGAGUAUUUAU | 287 | 20.4 | – | – | – |
| AGCGAUAUGCAUGAUACCAGCUACAUGAGGAUCACCCAUGUGCGUCAGAAAUGACUGUGUAGCCCUUGGCAGCAUAAAGCAUGUA | – | – | 45.1 | 87.2 | – |
| AAGCUGCCAAGAAGGUGAUCCAAAUGUGAUACCAGCUAGGAAACUAGCCCUUGGCAGCACAUGAGGAUCACCCAUGUAAUAAUAA | – | – | 60.8 | 182 | – |
| UCUUGAGUUUCGGAUACCAGUGUUGUCGAUACAUGAGGAUCACCCAUGUUAGAGGAUGUACACCCUUGGCAGCCGGCUGUGGCGG | 20.7 | 13 | – | – | – |
| ACAUGAGGAUCACCCAUGUGGCGUCUUGAUACCAGACCCGCACUAGUCCCUUGGCAGCAACUACGUGAGGGUCGCCCAUGUGUAG | – | – | 35.9 | 46.8 | – |
| AGAUCUUUCGAAAGAAGGAUCUUGUCUGAUACCAGAGACGAAAGUCUCCCUUGGCAGCAGUGCCAACAUGAGGAUCACCCAUGUA | 20.1 | 21.4 | – | – | – |
| AAACGUUGCUGCGAUACCAGACAUGAGGAUCACCCAUGUACCAAGAAAACGUACAUAAAUGUCCCUUGGCAGCGCAGCAACGAAA | – | – | 582 | 1110 | – |
| AGACAUGAGGAUCACCCAUGUAGUAUGGAUACCAGAUGUAGAUUAGUCCCUUGGCAGCUGUGGUGAAGUGAUGCAUUGCUCCUAG | – | – | 23.4 | 25.9 | – |
| GAUAGUUGAUGGGAUACCAGCGUGCACAUGAGGAUCACCCAUGUGGUUCGUGUACGACGGCGCCCUUGGCAGCCCAUAUUGUGUA | 151 | 18.9 | – | – | – |
| GGGAAAGAAUGUGAUACCAGAGAACCGGUCUCCAUCAAUAUACAUGAGGAUCACCCAUGUCUCCCUUGGCAGCACCAUCAUCAAA | – | – | 23.1 | 75.8 | – |
| AGUCUAUGAAGAGAUACCAGUGAGAGACAUAGACAUGAGGAUCACCCAUGUGACAUGAAGCACCCUUGGCAGCUCAACGAGCUCA | 42.8 | 16.1 | – | – | – |
| GCUGUAAGUGCAGAUACCAGCAUGUUAUAUUUCUAAUGACAUGAGGAUCACCCAUGUAAAUGCCCUUGGCAGCUGCACUUACAGC | 18.9 | 18.8 | – | – | – |
